Compounds with a hit are over-represented: about 1.7% of the library has one in this group of screens.
PGC1a acetyl inh: lowers PGC1a acetylation signal in U2OS cells; AlphaScreen anti-acetyl-lysine; with virally co-expressed GCN5 acetyltransferase; 350,000 tested, 0.17% active; AID 651687; inhibition, % at 15.6 µM;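 active means every replicate shows inhibition of at least 40%; inconclusive means mean inhibition at least 40% but some replicate below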;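 further: 0% = neutral control wells and 100% = positive control wells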
ARNT-TACC3 inh: ARNT/TACC3 interaction disruption | Q9Y6A5 | AlphaScreen His-ARNT PAS-B/GST-TACC3 binding, luminescence; TACC3 fragment carries E629A point mutation | inhibition, % at 9.99 µM | 390,000 tested, 0.66% active | AID 623870;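 active means mean inhibition of replicates at least 50% and at least half of replicates each reaching 50%; inconclusive means half or more replicates reach 50% but mean below 50%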;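 further: 0% = complete ARNT plus TACC3 wells and 100% = ARNT alone without TACC3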
CFTR F508del cor: correctors of CFTR F508del function in bronchial epithelial cells; CFBE cells, YFP halide quenching; stimulated with forskolin plus potentiator P3; % fluorescence drop versus neutral controls; activity (quench increase), % at 7.58 µM; 350,000 tested, 0.36% active;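 active means mean added fluorescence quench of at least 8% versus neutral control, with both replicates also reaching 8%; inconclusive means only one of the mean or replicate conditions met; inactive means mean below 8% and not both replicates reaching 8%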;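 further: cells transiently co-express mutant CFTR-F508del with the halide-sensitive YFP; corrector assay measuring rescue of mutant channel to the surface after 24 h compound exposure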
CAL PDZ FP-1: inhibitors of human CAL PDZ peptide binding | purified CAL PDZ, TMR-peptide fluorescence polarization, 1 h | inhibition, % at 20 µM | 330,000 tested, 0.02% active;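 active means highest replicate inhibition of at least 40%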;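 further: plate controls were DMSO neutral control wells for no effect and unlabeled competitor peptide control wells for full effect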
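System: purified tagged CAL PDZ domain construct (CerCALP). Schedule: 1 h incubation at room temperature before polarization reading. Medium: 25 mM sodium phosphate pH 7.4, 150 mM NaCl, TCEP, IgG, Thesit. Read-out: percent inhibition from loss of millipolarization. Measured by: FP readout, S and P plane fluorescence. Probe or stimulus: fluorescent TMR peptide probe.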
CAL PDZ FP-2: inhibitors of human CAL PDZ peptide binding. purified CAL PDZ, TMR-peptide fluorescence polarization, 1 h. AID 602252. Q9HD26. 300,000 tested, 0.92% active. inhibition, % at 24.9 µM;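 active means mean inhibition of at least 30% with at least half of replicates also reaching 30%; inconclusive means no clear call, values can overlap the other calls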;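 further: 0% = DMSO neutral control and 100% = excess unlabeled competitor peptide PRC23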
miR122 inh: inhibitors of miR-122 in Huh7 cells. Huh7 miR-122 Renilla luciferase sensor, 48 h; neutral wells = 0, positive control = 100. activation (reporter increase), % at 12.5 µM. 340,000 tested, 0.3% active;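 active means mean replicate activation score at least 90 and every replicate individually at or above 90; inconclusive means only one of the two criteria met; inactive means neither criterion met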;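 further: higher luciferase means less miR-122 activity so hits act as miR-122 inhibitors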
Numbers without * were called inactive; ? = inconclusive; . = no result given; ! = not confirmed by another sample; [ ] = another dose, or the depositor's remark.

SMILES	PGC1a acetyl inh	ARNT-TACC3 inh	CFTR F508del cor	CAL PDZ FP-1	CAL PDZ FP-2	miR122 inh
COc1ccc(C)cc1S(=O)(=O)Nc1cccc(C)c1	-3	-4	1	1	0	.
CCOC(=O)C1(Cc2ccc(OC)cc2)CCN(C(=O)CCc2cnccn2)CC1	-4	19	0	0	76*	-3
CCCNC(=O)N1C[C@@H]2[C@H](c3ccccc31)[C@H](CO)N2Cc1ccc(OC)cc1	1	-5	8.2*	.	.	-20[16.7 µM]
COCCNC(=O)C[C@H]1C[C@H]2c3cc(NC(=O)Nc4ccc(F)cc4)ccc3O[C@H]2[C@H](CO)O1	0	-4	-2	.	.	2[16.7 µM]
COc1cc(/C=C2\SC(=S)N(NC(=O)c3ccncc3)C2=O)ccc1O	-9	16	13*	-1	-9	.
CN1CCN(C(=O)C[C@@H]2CC[C@@H]3[C@H](COC[C@H](O)CN3C(=O)Nc3ccc(Cl)cc3)O2)CC1	2	2	4	.	.	-2[16.7 µM]
CCSc1nc(O)cc(=O)[nH]1	.	-6	0	2	-9	.
O=C(C1CCOCC1)N1CC(=O)N2[C@H](CO)[C@H](c3ccc(-c4ccccc4F)cc3)[C@H]2C1	-1	.	-2	.	.	.
Cc1ccc(S(=O)(=O)Nc2cccc3c2O[C@@H](CN(C)C(=O)Nc2cccc4ccccc24)[C@H](C)CN([C@H](C)CO)C3=O)cc1	0	.	-1	.	.	-6[16.7 µM]
Cc1ccc(C(=O)c2sc3nc4c(cc3c2N)CCC4)cc1	.	-7	.	1	-5	-4
COc1cccc(/C=N/NC(=O)C(=O)NCc2ccco2)c1O	2	60*	.	-3	-1	1
CCCCCCC(=O)Oc1cccc(C2=CC(=O)CC(C)(C)C2=O)c1	0	.	-1	.	.	1
O=C(Nc1ccc(Cl)cn1)c1ccccc1[N+](=O)[O-]	-6	.	6	0	-3	40
COc1ccc(C2C(C(=O)c3ccco3)=C(O)C(=O)N2CC2CCCO2)cc1OC (stereo unspecified)	-12	-1	2	0	52*	3
CO[C@H]1CN(C)C(=O)c2ccc(NC(=O)Nc3cccc(F)c3)cc2OC[C@@H](C)N(C(=O)Nc2c(C)noc2C)C[C@@H]1C	-2	3	1	.	.	.
Cc1ccccc1C(=O)Nc1cccc(C(=O)N/N=C/c2cc(Cl)cc([N+](=O)[O-])c2O)c1	.	52*	3	-1	-2	.
CCCN(C)C[C@@H]1OCCCC[C@@H](C)Oc2ccc(NC(=O)NC(C)C)cc2C(=O)N([C@H](C)CO)C[C@@H]1C	1	-1	0	.	.	1[16.7 µM]
COc1ccc(C2=Nc3ccccc3NC(=O)C2N(Cc2ccc(F)cc2)C(=O)c2ccco2)cc1 (stereo unspecified)	-10	.	-3	.	.	10
C[C@H](CO)N1C[C@H](C)[C@@H](CN(C)C(=O)Cc2ccncc2)Oc2cc(C#CC3(O)CCCC3)ccc2S1(=O)=O	13	.	-1	.	.	.
CNC[C@H]1Oc2ccc(NC(=O)Nc3cccc4ccccc34)cc2CC(=O)N([C@H](C)CO)C[C@H]1C	8	-8	-4	.	.	7[16.7 µM]
COc1ccc(NC(=S)NNC(=O)c2nnn(-c3ccccc3)c2C)cc1	.	62*	0	-1	-6	.
COc1ccc2c3c([nH]c2c1)[C@H](CO)N(C(=O)c1cccnc1)CC31CCN(Cc2ccccc2)CC1	.	.	0	.	.	.
C[C@@H]1CN([C@@H](C)CO)C(=O)c2cc(NS(=O)(=O)c3cn(C)cn3)ccc2O[C@@H](C)CCCCO[C@@H]1CN(C)Cc1ccc(C(F)(F)F)cc1	-2	3	1	.	.	43[16.7 µM]
CCCCC(=O)N/N=C/c1ccc(Sc2cccc3cccnc23)o1	-13	54*	.	0	2	4
CN1C(=O)c2cc(NC(=O)NC3CCCC3)ccc2OC[C@H]2O[C@@H](CC(=O)O)CC[C@@H]21	0	2	1	.	.	0[16.7 µM]
SMILES	PGC1a acetyl inh	ARNT-TACC3 inh	CFTR F508del cor	CAL PDZ FP-1	CAL PDZ FP-2	miR122 inh
Cc1ccc(S(=O)(=O)N(CCCc2c(C)nc(N)[nH]c2=O)Cc2ccc([N+](=O)[O-])cc2)cc1	.	.	1	.	.	.
CC(=O)OC1COC(n2ccc3ccccc32)C(OC(C)=O)C1OC(C)=O (stereo unspecified)	-6	-3	.	0	0	11
CCCNC(=O)[C@@H]1[C@@H](CO)[C@@H]2Cn3c(ccc(-c4cccc(OC)c4)c3=O)[C@H]1N2CC	-2	.	-3	.	.	.
COc1ccc(C(=O)Nc2ccc(NC(=O)c3cccc(F)c3)cn2)cc1	.	-27	13*	-1	1	.
C[C@@H]1CN([C@H](C)CO)C(=O)c2cc(C3=CCCC3)cnc2O[C@@H]1CN(C)Cc1ccc(F)cc1	.	8	-1	.	.	40[16.7 µM]
Cc1cc(NS(=O)(=O)c2ccc(NC(=O)COc3c(C)cc(Br)cc3C)cc2)no1	85*	2	5	-3	-3	0
C=CCn1c(=S)[nH]c2scc(-c3cccs3)c2c1=O	.	28	-4	-2	1	1
COc1ccc(S(=O)(=O)Nc2cccc3c2O[C@H](CN(C)S(=O)(=O)c2c(C)noc2C)[C@@H](C)CN([C@@H](C)CO)C3=O)cc1	-4	.	1	.	.	.
COc1ccc(C(C)=NNC(=O)c2cccc(S(=O)(=O)N3CCCC3)c2)cc1	-4	-1	3	0	-3	.
C[C@H]1CN([C@@H](C)CO)S(=O)(=O)c2ccc(C#CC3CCCCC3)cc2O[C@H]1CN(C)Cc1cccnc1	-2	-4	9.9*	.	.	-5[16.7 µM]
O=C(COc1ccc(-c2ccccc2)cc1)N1CCN(S(=O)(=O)Cc2ccccc2)CC1	-1	.	.	-2	-1	99*
COc1ccc(Cc2nc3ccc(C(=O)N(C)C(C)c4ccon4)cc3o2)cc1 (stereo unspecified)	0	0	1	1	34*	-4
Cc1ccc2nc(-c3ccc4c(c3)OCCO4)cn2c1	0	3	12*	-3	-3	16
COC(=O)c1ccccc1-c1ccc(/C=N/NC(=O)c2cc3ccccc3o2)o1	-5	1	.	-7	-9	4
COc1ccc(CCNc2c3ccccc3nc3ccccc23)cc1OC	6	-13	10*	-1	-9	-12
O=C(Oc1ccc[nH]c1=O)c1cc([N+](=O)[O-])cc([N+](=O)[O-])c1	53*	-4	-1	0	-1	.
CC(C)(C)NC(=O)CCSc1nnc(-c2ccco2)o1	9	26	1	16	111*	3
CCOCC(=O)Nc1c(C(=O)N2CCN(c3ncccn3)CC2)oc2ccccc12	.	6	0	-3	2	125*
COCCNC(=S)N(CCCO)Cc1cc2cc3c(cc2[nH]c1=O)OCCO3	-3	7	-1	0	-1	-3

Assay outcomes from PubChem.
